# Experimental data taken from ChEMBL document CHEMBL4354811, “Discovery of Novel Aryl Carboxamide Derivatives as Hypoxia-Inducible Factor 1α Signaling Inhibitors with Potent Activities of Anticancer Metastasis” (J Med Chem, 2019).
# Active and inactive are the calls of the source. The rule behind the calls is not given here.
# How the values were obtained:
# [1] = Cytotoxicity against human HCCLM3 cells assessed as reduction in cell viability incubated for 48 hrs by MTT assay; assay type: cell-based
# [2] = biological target: Hypoxia-inducible factor 1-alpha (Homo sapiens) (UniProt Q16665); assay: Inhibition of HIF1alpha transcriptional activity in hypoxia-induced human HCCLM3 cells co-transfected with luciferase reporter plasmid containing five copies of HREs and pRL-SV40 plasmid encoding Renilla luciferase at 10 uM incubated with compound under normoxia for 1 hr followed by hypoxia induction and measured after 24 hrs by HRE-dependent dual luciferase reporter gene assay relative to control
# Procedure, shortened: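 LM3 cells co-transfected with firefly luciferase reporter carrying five HRE copies plus pRL-SV40 Renilla plasmid; after transfection treated and kept under hypoxia; firefly luminescence normalized to Renilla. Single-point inhibition rate at 10 μM; IC50 for selected compounds.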
# [3] = tested on: HCCLM3; assay: Inhibition of HIF1alpha accumulation in hypoxia-induced human HCCLM3 cells at 10 uM incubated with compound under normoxia for 1 hr followed by hypoxia induction and measured after 24 hrs by Western blot analysis; assay type: functional, cell-based
# Procedure, shortened: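 LM3 cells treated at 10 μM under hypoxia; HIF-1α protein by western blot, LW6 as reference.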
# [4] = organism: Danio rerio; assay: Antiangiogenic activity in […]/EGFP transgenic zebrafish embryo assessed as destruction of subintestinal vessel at 0.5 uM incubated for 24 hrs by confocal microscopic method; assay type: functional, organism-based
# Procedure, shortened: (§1)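 Transgenic zebrafish with GFP-labeled vascular endothelium; embryos selected, […], exposed 24 h to 0.5 or 1 μM (DMSO vehicle, n = 10; apatinib 0.5 μM reference); SIVs imaged by confocal microscopy and counted per field; means ± SD, three independent experiments.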
# [5] = tested on: MDA-MB-231; assay: Downregulation of MMP2 protein expression in human MDA-MB-231 cells incubated with compound under normoxia for 1 hr followed by hypoxia induction and measured after 24 hrs by Western blot analysis; assay type: functional, cell-based
# Procedure, shortened: (§2)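 MDA-MB-231 cells given 2, 5 or 10 μM under normoxia 1 h, then hypoxia 24 h; E-cadherin, vimentin, MMP-2, MMP-9 by western blot, GAPDH loading control; three independent experiments.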
# [6] = biological target: Hypoxia-inducible factor 1-alpha (Homo sapiens) (UniProt Q16665); assay: Induction of HIF1alpha (unknown origin) degradation
# [7] = organism: Danio rerio; assay: Antiangiogenic activity in […]/EGFP transgenic zebrafish embryo assessed as destruction of subintestinal vessel at 0.5 to 1 uM incubated for 24 hrs by confocal microscopic method; assay type: functional, organism-based; procedure, shortened: as §1
# [8] = tested on: HUVEC; assay: Antiangiogenic activity in HUVEC assessed as suppression of capillary-like tubule formation at 2 to 5 uM incubated under hypoxia for 12 hrs by inverted microscopic method; assay type: functional, cell-based; settings: Homo sapiens
# Procedure, shortened: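 HUVECs seeded on matrigel-precoated wells under hypoxia, treated at 2 or 5 μM; capillary-like tubule branches photographed; representative of three independent experiments.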
# [9] = tested on: SK-OV-3; assay: Inhibition of HIF1alpha accumulation in hypoxia-induced human SKOV3 cells incubated with compound under normoxia for 1 hr followed by hypoxia induction and measured after 24 hrs by Western blot analysis; assay type: functional, cell-based
# Procedure, shortened: (§3)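 MDA-MB-231, SKOV3 and HeLa cells exposed to hypoxia with compound at a range of concentrations; HIF-1α accumulation assessed by western blot.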
# [10] = tested on: MDA-MB-231; assay: Inhibition of vimentin protein expression in human MDA-MB-231 cells incubated with compound under normoxia for 1 hr followed by hypoxia induction and measured after 24 hrs by Western blot analysis; assay type: functional, cell-based; procedure, shortened: as §2
# [11] = tested on: MDA-MB-231; assay: Inhibition of HIF1alpha accumulation in hypoxia-induced human MDA-MB-231 cells incubated with compound under normoxia for 1 hr followed by hypoxia induction and measured after 24 hrs by Western blot analysis; assay type: functional, cell-based; procedure, shortened: as §3
# [12] = tested on: MDA-MB-231; assay: Antimetastatic activity against human MDA-MB-231 cells stable expressing luciferase xenografted in ip dosed BALB/c nude mouse assessed as reduction in lung colonization of tumor cells administered every 2 days for 3 weeks starting at 24 hrs post-trensfection and measured at 24 hrs after final doses by H and E staining method; assay type: functional, organism-based
# Procedure, shortened: (§4)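 Luciferase-expressing MDA-MB-231 cells injected into tail vein of BALB/c nude mice; i.p. vehicle or 15 and 30 mg/kg starting 24 h later, every 2 days for 20 days; bioluminescence imaged 24 h after last dose; lungs examined by H&E histology; n = 4 per group, mean ± SD.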
# [13] = biological target: Hypoxia-inducible factor 1-alpha (Homo sapiens) (UniProt Q16665); assay: Potency index, ratio of IC50 for 2-Methyl-N-phenethylthiazole-4-carboxamide to IC50 for test compound for inhibition of HIF1alpha transcriptional activity in hypoxia-induced human HCCLM3 cells incubated with compound under normoxia for 1 hr followed by hypoxia induction and measured after 24 hrs by HRE-dependent dual luciferase reporter gene assay
# [14] = tested on: MDA-MB-231; assay: Inhibition of cell invasion in human MDA-MB-231 cells incubated with compound under normoxia for 1 hr followed by hypoxia induction and measured after 24 hrs by transwell assay/crystal violet staining based inverted microscopic method; assay type: functional
# Procedure, shortened: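 Transwell with MDA-MB-231 cells in upper chamber on matrigel-precoated inserts; 2, 5, 10 μM under normoxia 1 h then hypoxia 24 h; invaded cells stained with crystal violet and counted; three experiments, means ± SD.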
# [15] = tested on: HUVEC; assay: Antiangiogenic activity in HUVEC assessed as disruption in capillary-like tubule formation at 5 uM incubated under hypoxia for 12 hrs by inverted microscopic method; assay type: functional, Homo sapiens
# Procedure, shortened: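 HUVECs on matrigel-precoated wells, incubated under hypoxia with 5 μM compound; tubule branches photographed; three independent experiments.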
# [16] = tested on: MDA-MB-231; assay: Inhibition of cell migration in human MDA-MB-231 cells incubated with compound under normoxia for 1 hr followed by hypoxia induction and measured after 24 hrs by wound healing assay based inverted microscopic method; assay type: functional
# Procedure, shortened: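 Wound-healing: monolayer of MDA-MB-231 scratched, treated 2, 5, 10 μM or DMSO under normoxia 1 h then hypoxia 24 h; wound closure imaged; three independent experiments.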
# [17] = tested on: MDA-MB-231; assay: Induction of apoptosis in human MDA-MB-231 cells at 2 to 10 uM incubated for 24 hrs; assay type: cell-based; settings: mda-mb-231, 24 h
# [18] = tested on: MDA-MB-231; assay: Antimetastatic activity against human MDA-MB-231 cells stable expressing luciferase xenografted in ip dosed BALB/c nude mouse assessed as reduction in lung colonization of tumor cells administered every 2 days for 3 weeks starting at 24 hrs post-trensfection and measured at 24 hrs after final dose by bioluminescent imaging assay; assay type: functional, organism-based; procedure, shortened: as §4
# [19] = Toxicity in BALB/c nude mouse xenografted with human MDA-MB-231 cells stable expressing luciferase assessed as change in body weight at 15 to 30 mg/kg, ip administered every 2 days for 3 weeks starting at 24 hrs post-trensfection; assay type: organism-based; settings: in vivo
# Procedure, shortened: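 Tail-vein luciferase MDA-MB-231 lung-metastasis model in BALB/c nude mice; 15 or 30 mg/kg i.p. every 2 days for 20 days from 24 h post-injection; body weight recorded at study end.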
# [20] = tested on: HUVEC; assay: Antiproliferative activity against HUVEC at 2 to 5 uM; assay type: cell-based; settings: human
# [21] = tested on: MDA-MB-231; assay: Inhibition of cell growth in human MDA-MB-231 cells at 2 to 10 uM incubated for 24 hrs; assay type: cell-based; settings: mda-mb-231, 24 h
# [22] = tested on: HUVEC; assay: Antiangiogenic activity in HUVEC assessed as reduction in VEGF mRNA expression incubated with compound under normoxia for 1 hr followed by hypoxia induction and measured after 24 hrs by real time-PCR analysis; assay type: functional, cell-based; settings: Homo sapiens
# Procedure, shortened: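 HUVECs treated with 0.5 or 1 μM; VEGF mRNA by real-time PCR, normalized to GAPDH, compared with normoxia and untreated hypoxic controls; means ± SD of three independent experiments.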
# [23] = tested on: MDA-MB-231; assay: Induction of E-cadherin protein expression in human MDA-MB-231 cells incubated with compound under normoxia for 1 hr followed by hypoxia induction and measured after 24 hrs by Western blot analysis; assay type: functional, cell-based; procedure, shortened: as §2
# [24] = tested on: HeLa; assay: Inhibition of HIF1alpha accumulation in hypoxia-induced human HeLa cells incubated with compound under normoxia for 1 hr followed by hypoxia induction and measured after 24 hrs by Western blot analysis; assay type: functional, cell-based; procedure, shortened: as §3
# [25] = tested on: MDA-MB-231; assay: Downregulation of MMP9 protein expression in human MDA-MB-231 cells incubated with compound under normoxia for 1 hr followed by hypoxia induction and measured after 24 hrs by Western blot analysis; assay type: functional, cell-based; procedure, shortened: as §2
# [26] = biological target: Hypoxia-inducible factor 1-alpha (Homo sapiens) (UniProt Q16665); assay: Potency index, ratio of IC50 for LW6 to IC50 for test compound for inhibition of HIF1alpha transcriptional activity in hypoxia-induced human HCCLM3 cells incubated with compound under normoxia for 1 hr followed by hypoxia induction and measured after 24 hrs by HRE-dependent dual luciferase reporter gene assay
# Hypoxia-inducible factor 1-alpha (Homo sapiens), sequence (Q16665 whole entry, looked up): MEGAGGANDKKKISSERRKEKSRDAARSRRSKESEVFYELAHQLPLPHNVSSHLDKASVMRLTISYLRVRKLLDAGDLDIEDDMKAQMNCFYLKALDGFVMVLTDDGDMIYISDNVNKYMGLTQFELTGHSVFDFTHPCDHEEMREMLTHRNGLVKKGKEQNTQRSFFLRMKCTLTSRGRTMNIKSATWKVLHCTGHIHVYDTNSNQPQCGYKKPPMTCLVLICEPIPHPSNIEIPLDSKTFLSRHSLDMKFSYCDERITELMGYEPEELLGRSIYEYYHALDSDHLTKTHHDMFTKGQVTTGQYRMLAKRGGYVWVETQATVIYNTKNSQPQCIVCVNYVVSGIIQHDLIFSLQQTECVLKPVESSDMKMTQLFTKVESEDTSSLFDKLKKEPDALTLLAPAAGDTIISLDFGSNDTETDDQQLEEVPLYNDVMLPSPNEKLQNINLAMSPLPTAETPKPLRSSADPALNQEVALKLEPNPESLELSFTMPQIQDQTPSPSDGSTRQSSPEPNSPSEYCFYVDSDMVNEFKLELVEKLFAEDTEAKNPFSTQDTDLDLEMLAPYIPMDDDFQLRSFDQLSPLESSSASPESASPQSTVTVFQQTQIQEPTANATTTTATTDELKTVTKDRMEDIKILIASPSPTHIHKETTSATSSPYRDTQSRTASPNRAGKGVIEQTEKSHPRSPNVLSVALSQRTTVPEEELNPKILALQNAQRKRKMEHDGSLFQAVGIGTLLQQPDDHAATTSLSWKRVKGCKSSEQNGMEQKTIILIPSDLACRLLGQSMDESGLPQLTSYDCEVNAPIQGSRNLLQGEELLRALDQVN
smiles,measurement,setting,value
N#Cc1ccccc1-c1ccc(C(=O)NCCc2ccccc2F)nc1,CC50 at 48 h,[1],> 50 µM
same,inhibition,[2],62.7%
O=C(NCCc1cccc(Cl)c1)c1ccc(-c2ccccc2)cn1,CC50 at 48 h,[1],> 50 µM
same,inhibition,[2],64.6%
O=C(NCCc1ccncc1)c1ccc(-c2ccccc2)cn1,CC50 at 48 h,[1],> 50 µM
same,inhibition,[2],60.7%
O=C(NCCc1ccccc1F)c1ccc(-c2ccccc2F)cn1,CC50 at 48 h,[1],> 50 µM
same,inhibition,[2],83.8%
Nc1ccc(CCNC(=O)c2ccc(-c3ccccc3)cn2)cc1,CC50 at 48 h,[1],> 50 µM
same,inhibition,[2],60.2%
O=C(NCCc1ccccc1F)c1ccc(-c2cn[nH]c2)cn1,HIF-1α accumulation inhibition (qualitative),[3],Active
same,inhibition,[2],29.5%
N#CC1(c2ccc(NC(=O)c3cccnc3NCc3ccncc3)cc2)CCCC1,Activity,[4],Active
COC(=O)c1ccc(O)c(NC(=O)COc2ccc(C34CC5CC(CC(C5)C3)C4)cc2)c1,CC50 at 48 h,[1],> 50 µM
same,HIF-1α accumulation inhibition (qualitative),[3],Active
same,inhibition,[2],73.5%
O=C(NCCc1ccccc1)c1ccc(-c2ccccc2)cn1,CC50 at 48 h,[1],> 50 µM
same,inhibition,[2],82.2%
O=C(NCCc1ccccc1F)c1ccc(-c2ccccc2)cn1,CC50 at 48 h,[1],> 50 µM
same,inhibition,[2],91.4%
O=C(NCCc1ccncc1)c1nccc(-c2ccccc2)n1,CC50 at 48 h,[1],> 50 µM
same,inhibition,[2],61.5%
O=C(NCCc1ccccc1F)c1ccc(-c2cccs2)cn1,CC50 at 48 h,[1],> 50 µM
same,inhibition,[2],80%
O=C(NCCc1ccccc1F)c1ccc(-c2cccc(O)c2)cn1,inhibition,[2],0.3%
Cc1nc(C(=O)NCCc2ccccn2)cs1,inhibition,[2],5.1%
COc1ccc(-c2ccc(C(=O)NCCc3ccccc3F)nc2)cc1,inhibition,[2],45.6%
COc1cccc(-c2ccc(C(=O)NCCc3ccccc3F)nc2)c1,inhibition,[2],53.8%
O=C(NCCc1ccccn1)c1ccc(-c2ccccc2)cn1,inhibition,[2],43.7%
O=C(NCCc1ccccc1Cl)c1ccc(-c2ccccc2)cn1,CC50 at 48 h,[1],> 50 µM
same,inhibition,[2],68.4%
O=C(NCCc1ccncc1)c1nnc(-c2ccccc2)o1,CC50 at 48 h,[1],> 50 µM
same,inhibition,[2],67.3%
N#Cc1cccc(-c2ccc(C(=O)NCCc3ccccc3F)nc2)c1,inhibition,[2],44.5%
COc1ccccc1-c1ccc(C(=O)NCCc2ccccc2F)nc1,CC50 at 48 h,[1],> 50 µM
same,inhibition,[5],Dose-dependent effect
same,Activity,[6],Active
same,Activity,[7],Active
same,Activity,[8],Active
same,HIF-1α accumulation inhibition (qualitative),[3],Active
same,inhibition,[9],Dose-dependent effect
same,inhibition,[10],Dose-dependent effect
same,inhibition,[11],Dose-dependent effect
same,Activity,[12],Dose-dependent effect
same,Ratio IC50,[13],170
same,inhibition,[14],Dose-dependent effect
same,Activity,[15],100%
same,inhibition,[16],Dose-dependent effect
same,Activity,[17],Non-Toxic
same,Activity,[18],Dose-dependent effect
same,Activity,[19],Non-Toxic
same,Activity,[20],Non-Toxic
same,growth inhibition (GI),[21],Non-Toxic
same,Activity,[22],Dose-dependent effect
same,Activity,[23],Dose-dependent effect
same,inhibition,[2],91.4 to 97.7%
same,inhibition,[24],Dose-dependent effect
same,inhibition,[25],Dose-dependent effect
same,Ratio IC50,[26],10
O=C(NCCc1ccccc1Cl)c1ccc(-c2ccccc2)cc1,CC50 at 48 h,[1],> 50 µM
same,inhibition,[2],77.2%
O=C(NCCc1ccncc1)c1ccc(-c2ccccc2)nc1,inhibition,[2],47.4%
O=C(NCCc1ccccc1F)c1ccc(-c2ccsc2)cn1,CC50 at 48 h,[1],> 50 µM
same,inhibition,[2],88.2%
O=C(NCCc1ccccc1F)c1ccc(-c2ccoc2)cn1,CC50 at 48 h,[1],> 50 µM
same,HIF-1α accumulation inhibition (qualitative),[3],Active
same,inhibition,[2],73.4%
Cc1nc(C(=O)NCCc2ccccc2)cs1,HIF-1α accumulation inhibition (qualitative),[3],Active
same,inhibition,[2],21.2%
Cc1ccc(C(=O)NCCc2ccncc2)cc1,inhibition,[2],3.1%
